Source: ChEMBL document CHEMBL1147130, “Dihydropyridopyrazinones and dihydropteridinones as corticotropin-releasing factor-1 receptor antagonists: structure-activity relationships and computational modeling” (J Med Chem, 2007)

Target: T1, Corticotropin-releasing factor receptor 1 (Rattus norvegicus, UniProt P35353)
T1 sequence (P35353 whole entry): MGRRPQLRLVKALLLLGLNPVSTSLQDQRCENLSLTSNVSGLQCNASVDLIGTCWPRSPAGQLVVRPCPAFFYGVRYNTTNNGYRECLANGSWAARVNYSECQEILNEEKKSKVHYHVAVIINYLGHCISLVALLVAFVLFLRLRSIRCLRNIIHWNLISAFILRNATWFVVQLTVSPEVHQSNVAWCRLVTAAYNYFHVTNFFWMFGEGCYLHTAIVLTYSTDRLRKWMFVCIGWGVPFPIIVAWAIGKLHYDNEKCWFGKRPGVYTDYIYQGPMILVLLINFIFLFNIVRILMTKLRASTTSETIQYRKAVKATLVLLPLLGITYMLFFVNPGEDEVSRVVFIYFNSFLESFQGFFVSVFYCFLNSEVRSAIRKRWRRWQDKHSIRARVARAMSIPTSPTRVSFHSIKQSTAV
Assay: Displacement of [125I]Tyr-o-CRF from CRF1 receptor in rat frontal cortex homogenates
Format: tissue-based
In short: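 Bound ligand collected by filtration on PEI-treated glass fiber filters and gamma counted. Nonspecific binding defined with 1 µM DMP696.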

IC50 | Compound
0.713 µM | CCCCN(CC)c1nc(C)nc2c1NC(=O)CN2c1ccc(C(C)=O)cc1C
0.172 µM | CCCCN(CC)c1nc(C)nc2c1NCCN2c1ccc(C(C)=O)cc1C
0.573 µM | CCCCN(CC)c1nc(C)nc2c1NC(=O)CN2c1ccc(C#N)cc1C
0.095 µM | CCCCN(CC)c1nc(C)nc2c1NC(=O)CN2c1ccc(OC)cc1C
0.0058 µM | CCCCN(CC)c1cc(C)nc2c1NC(=O)CN2c1ccc(C(C)=O)cc1C

The next lines start with the molecule.

Compound | IC50
CCCCN(CC)c1cc(C)nc2c1NCCN2c1ccc(C#N)cc1C | 0.0035 µM
CCCCN(CC)c1cc(C)nc2c1NCCN2c1ccc(OC)nc1OC | 0.0022 µM
CCCCN(CC)c1nc(C)nc2c1NCCN2c1ccc(C#N)cc1C | 0.102 µM
CCCN(CCOC)c1nc(C)nc2c1NCCN2c1cc(OC)c(OC)cc1C | 0.21 µM
CCCCN(CC)c1cc(C)nc2c1NCCN2c1ccc(C(C)=O)cc1C | 0.0082 µM
CCCCN(CC)c1nc(C)nc2c1NCCN2c1ccc(OC)cc1C | 0.0117 µM
CCCN(CCOC)c1cc(C)nc2c1NCCN2c1cc(OC)c(OC)cc1C | 0.087 µM
CCCCN(CC)c1nc(C)nc2c1NCCN2c1ccc(OC)nc1OC | 0.0099 µM
CCCN(CCOC)c1cc(C)nc2c1NC(=O)CN2c1cc(OC)c(OC)cc1C | 0.043 µM
CCCCN(CC)c1cc(C)nc2c1NC(=O)CN2c1ccc(C#N)cc1C | 0.0033 µM
CCCCN(CC)c1cc(C)nc2c1NCCN2c1ccc(OC)cc1C | 0.0042 µM
CCCCN(CC)c1nc(C)nc2c1NC(=O)CN2c1ccc(OC)nc1OC | 0.06 µM
